Experimental data from PMC7280087 (Drug Design, Development and Therapy, 2020).

Legend:
[1] = type: in vivo, Sprague-Dawley rats; settings: single-dose group (voriconazole 30 mg/kg); vonoprazan 10 mg/kg oral; rats
[2] = biological target: vonoprazan metabolism in rat liver microsomes; assay: Inhibition of vonoprazan metabolism by voriconazole in rat liver microsomes; type: in vitro ADME; settings: RLM; for mode of inhibition of vonoprazan metabolism: Lineweaver–Burk plot, Ki ≠ αKi
Method in brief: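 Rat liver microsomes were prepared in-house and used at 0.44 mg/mL, with 1 mM NADPH in 100 mM potassium phosphate (pH 7.4) in a 200 µL volume. Test inhibitor was at 0, 1.5, 3, 6 and 12 μM and substrate at 5, 10, 20 and 40 μM. Incubation ran 50 min at 37°C, was stopped by −80°C cooling, then acetonitrile plus IS was added. Substrate was quantified by LC-MS/MS, with Lineweaver–Burk and secondary plots giving Ki and αKi.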

[3] = 0-12 μM voriconazole, 5-40 μM vonoprazan, Lineweaver–Burk secondary plot

| decrease of CLz/F compared with the control group [1] [fold] | Ki [2, 3] [nM] | αKi [2, 3] [µM] | Structure (SMILES) | mode of inhibition of vonoprazan metabolism [2] | mode of inhibition of vonoprazan metabolism ([2]; listed as voriconazole) |
| --- | --- | --- | --- | --- | --- |
| 2.7 |  |  | CNCc1cc(-c2ccccc2F)n(S(=O)(=O)c2cccnc2)c1 [Vonoprazan, vonoprazan] |  |  |
|  | 2690 | 5.32 | C[C@@H](c1ncncc1F)[C@](O)(Cn1cncn1)c1ccc(F)cc1F [Voriconazole, voriconazole] | mixed inhibition | mixed type |
